The list is not random: actives were taken first. Their share in the collection is about 1.4%.
DDE Tn7 FP inh – disrupts Tn7 cyclic peptide binding to fibrin D-Dimer-E complex | P02675 | FP displacement of FITC-Tn7 peptide from fibrin DD(E); 0% = median of compound wells per plate | inhibition, % at 8.3 µM | 0.13% of 370,000 active;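 active = inhibition above the mean of compounds falling within the control limits plus 3 SD of them, cut at about 14% in these data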;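 also: 0% = plate median of compound wells and 100% = 10 µM Aha-Tn7 peptide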
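Assay system: Human clot-derived fibrin DD(E) complex | Buffer or medium: Tris/NaCl/CaCl2 buffer, pH 7.8 | Repeats: One replicate per compound | Benchmarks: Aha-Tn7 high control | Measure: % inhibition scaled between sample-field median and high-control FP | Schedule: 10 min plus 3 h, room temperature | Signal: Fluorescence polarization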
CAL PDZ FP-1 – inhibitors of human CAL PDZ peptide binding; Q9HD26; purified CAL PDZ, TMR-peptide fluorescence polarization, 1 h; inhibition, % at 24.9 µM; 0.92% of 300,000 active; AID 602252;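 active = mean inhibition of at least 30% with at least half of replicates also reaching 30%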;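 also: 0% = DMSO neutral control and 100% = excess unlabeled competitor peptide PRC23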
CAL PDZ FP-2 – inhibitors of human CAL PDZ peptide binding | Q9HD26 | purified CAL PDZ, TMR-peptide fluorescence polarization, 1 h | inhibition, % at 20 µM | 0.02% of 330,000 active | AID 504414;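 active = highest replicate inhibition of at least 40%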;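 also: plate controls were DMSO neutral control wells for no effect and unlabeled competitor peptide control wells for full effect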
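material = purified tagged CAL PDZ domain construct (CerCALP) | buffer or medium = sodium phosphate/NaCl buffer pH 7.4 with TCEP, IgG, Thesit | reagent = TMR-labelled reporter peptide T*-PRC34 bound in PDZ groove | incubation = 1 h room-temperature incubation prior to read | measured by = fluorescence polarization (mP) | evaluation = percent inhibition from loss of millipolarization | control set = unlabelled peptide and DMSO controls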
DDE Tn6 FP inh – inhibitors of Tn6 peptide binding to human fibrin DD(E); P02675; 0.21% of 370,000 active; inhibition, % at 8.3 µM; Fibrin DD(E) TRITC-Tn6 fluorescence polarization displacement; AID 720509;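 active = inhibition above a per-campaign cutoff: mean of compounds within control limits plus 3 SD, cut at about 15% in these data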;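 also: 0% = median of all compound wells on the plate and 100% = blocking peptide control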
Arr AP2 block – inhibitors of human beta-arrestin and AP2 interaction. FITC-arrestin peptide / GST-AP2 beads, flow cytometry; AP2 beta2 appendage carries R879A mutation. inhibition, % at 10 µM. 0.31% of 340,000 active. AID 504490;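 active = inhibition above a set limit, near 3 SD of compounds lacking own fluorescence, cut at about 54% in these data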;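 also: plate controls were DMSO wells for no effect and 5 µM unlabelled arrestin peptide for full effect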
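System: GST-AP2 R879A glutathione beads | Also added: FITC-arrestin peptide, 50 nM | Times: 12 min plus 1 h, RT | Signal: Bead flow cytometry, FITC channel | Buffer or medium: PBS with 0.05% Tween 20 and 0.1% BSA | Read-out basis: Percent drop in bead-associated FITC signal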
Arr AP2 CP1 – blocks beta-arrestin peptide binding to human AP2 | 2% of 1,300 active | GST-AP2 beads, FITC arrestin peptide binding, flow cytometry; GST-fused beta2-adaptin appendage, R879A mutant | shares compounds with Arr AP2 block | AID 504908 | inhibition, % at 10 µM;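 active = inhibition above a set limit, roughly 3 SD of non-fluorescent compound noise, cut at about 38% in these data; inactive = inhibition at or below that limit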;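 also: loss of bead fluorescence from 50 nM FITC arrestin peptide bound to appendage; 0% = negative control wells and 100% = excess unlabelled arrestin peptide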
Target sequence (P63010 whole entry, looked up, the tested form may be a part, one chain of several): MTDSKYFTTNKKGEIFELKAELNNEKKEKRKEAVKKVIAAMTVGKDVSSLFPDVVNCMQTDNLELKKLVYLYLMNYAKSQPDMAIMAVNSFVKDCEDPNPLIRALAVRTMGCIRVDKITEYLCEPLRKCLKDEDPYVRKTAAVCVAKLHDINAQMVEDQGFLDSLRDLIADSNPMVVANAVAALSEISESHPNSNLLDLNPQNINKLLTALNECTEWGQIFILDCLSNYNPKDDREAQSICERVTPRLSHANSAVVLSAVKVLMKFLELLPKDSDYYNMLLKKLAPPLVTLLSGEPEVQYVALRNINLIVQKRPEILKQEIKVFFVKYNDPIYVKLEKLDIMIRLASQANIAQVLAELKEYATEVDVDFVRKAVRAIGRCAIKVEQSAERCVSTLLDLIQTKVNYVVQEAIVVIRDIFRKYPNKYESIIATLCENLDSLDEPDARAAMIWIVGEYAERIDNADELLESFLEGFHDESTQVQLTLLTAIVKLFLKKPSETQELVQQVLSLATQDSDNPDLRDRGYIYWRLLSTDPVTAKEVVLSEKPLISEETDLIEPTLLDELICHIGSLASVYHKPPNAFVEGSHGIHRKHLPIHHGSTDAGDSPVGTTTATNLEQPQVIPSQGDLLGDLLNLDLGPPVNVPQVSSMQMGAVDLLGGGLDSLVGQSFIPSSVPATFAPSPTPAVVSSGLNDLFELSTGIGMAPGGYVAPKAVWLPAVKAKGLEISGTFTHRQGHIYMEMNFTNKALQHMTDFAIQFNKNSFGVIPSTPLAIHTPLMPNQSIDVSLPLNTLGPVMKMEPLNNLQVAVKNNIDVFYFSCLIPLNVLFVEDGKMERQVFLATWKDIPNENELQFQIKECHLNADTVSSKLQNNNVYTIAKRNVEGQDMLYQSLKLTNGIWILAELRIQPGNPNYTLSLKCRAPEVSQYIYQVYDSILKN
GST GSH counter – GST-GSH bead binding interference, counter-screen. 2% of 1,300 active. shares compounds with Arr AP2 block. inhibition, % at 10 µM. GST-fluorescein binding to GSH beads, fluorescence;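 active = inhibition above 50%, about 3 SD of the inhibition seen with non-fluorescent compounds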;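 also: fluorescein maleimide labelled GST captured on 4 micron glutathione beads; higher means more loss of bead fluorescence from quenching or blocked binding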
Numbers without * were called inactive; x = no result given.

SMILES	DDE Tn7 FP inh	CAL PDZ FP-1	CAL PDZ FP-2	DDE Tn6 FP inh	Arr AP2 block	Arr AP2 CP1	GST GSH counter
COc1ccc(OC)c(C(C(=O)NC2CCCCC2)N(C(=O)c2snc(C(N)=O)c2N)c2ccccc2OC)c1 (stereo not given)	4	-4	-2	-4	-3	x	x
COC(=O)C[C@H]1CC[C@H]2[C@@H](COc3ccc(NC(=O)Nc4ccccc4)cc3C(=O)N2C)O1	-1	x	x	4	x	x	x
C[C@@H]1[C@@H](O)C[C@@]2(C[C@H](O)c3ccccc3O2)O[C@H]1c1ccccc1	1	x	x	10	x	x	x
CN(C(=O)c1ccccc1)C1(C)CCS(=O)(=O)C1 (stereo not given)	3	-2	-2	-1	-1	x	x
OC(C#Cc1ccccn1)c1cccs1 (stereo not given)	3	-2	0	3	99*	-6	-1
CCOC(=O)C(=CNc1cc(C)nn1-c1ccccc1)C(=O)OCC	7	-3	-4	7	3	x	x
Nc1ccc(N(c2ccccc2)c2ccc(N)cc2)cc1	-6	16	-1	-7	59*	10	16
CC(=O)c1cccc(NC(=O)c2ccccc2-c2ccccc2C(=O)O)c1	0	-2	0	-1	-6	x	x
Cc1cc(C)cc(NC2=CC(=O)CC(c3ccco3)C2)c1 (stereo not given)	5	x	-1	2	0	x	x
O=C(c1ccc(-c2ccc([N+](=O)[O-])cc2)o1)N1CCN(S(=O)(=O)c2cccs2)CC1	6	2	0	-7	65*	3	-3
COc1cc(NC(=O)c2ccc(N3CCCC3=O)cc2)cc(OC)c1	1	-1	-1	-5	5	x	x
c1ccc(CNc2ccccn2)cc1	5	-5	-1	5	-1	x	x
CCN(CC)Cc1c(O)ccc2c(=O)c(Oc3ccccc3OC)coc12	-4	-2	0	3	56*	7	-6
Cc1ccccc1CC(=O)Nc1ccc2c(c1)CCC2	3	-2	x	0	60*	-2	-1
O=C(CN1C(=O)COc2ccc(S(=O)(=O)N3CCOCC3)cc21)Nc1cccc(Cl)c1	-3	-3	-2	3	3	x	x
C=CCC12C=C(OC)C(=O)C(C1=O)C(c1ccc(OC)cc1)C2C (stereo not given)	0	x	x	-6	x	x	x
Cc1ccccc1Cn1cc(COC(=O)NCCc2ccccc2)nn1	0	x	x	-3	x	x	x
COC(=O)[C@@]12CCCCC3=C1N(CCC3)C(=O)[C@H]2CC(=O)N1CCSCC1	-3	x	x	-4	x	x	x
N#Cc1sc2nc(-c3cccs3)cc(-c3ccc(Cl)cc3)c2c1N	0	0	-1	-4	61*	-11	9
Cc1ccc(S(=O)(=O)N2CCCCC2)cc1NC(=O)c1cc(=O)[nH]c2ccccc12	4	6	0	-3	67*	3	-3
Cc1[nH]c2ccccc2c1C(=O)CSc1ccccc1	3	-2	0	-3	2	x	x
N#Cc1ccc(OCCCN2CCC(C(O)(C3=CCCC3)c3ccccc3)CC2)cc1 (stereo not given)	0	x	x	-9	x	x	x
COc1cc(C(=O)O)nc2ccccc12	2	-5	-1	-2	56*	-10	-2
COC(=O)[C@]12CCCCC=C1N(Cc1ccc(OC)cc1)C(=O)[C@@H]2CC(=O)N1CCN(C(=O)C2CC2)CC1	-2	x	x	9	x	x	x
CCC(C)NC(=O)c1ccc2c(c1)N(Cc1ccccc1)C(=O)CS2 (stereo not given)	7	-2	-1	-7	56*	-2	-5
N#Cc1ccc(/C=C2\CC3(OC(=O)C4CCCC4)CCCN2C3)cc1 (stereo not given)	-9	x	x	-1	x	x	x
CC(C)CSc1nc2ccccc2n1CC(=O)O	-2	-4	-2	0	55*	-2	3
COc1ccc(OC)c(N(CC(=O)N2CCCCC2)S(=O)(=O)c2ccc(OC)c(OC)c2)c1	8	-1	-2	-3	18	x	x
CCC(=O)Nc1ccc(C(=O)c2ccccc2)cc1	-6	-1	-1	-8	84*	-1	-13
CC(C)CN1C(=O)[C@]2(CC(=O)N(C)C2c2ccccc2)c2cc(-n3cc(CCCC#N)nn3)ccc21 (stereo not given in full)	-6	x	x	-1	x	x	x

Screening data deposited in PubChem BioAssay by several laboratories.
